From PubChem BioAssay
Most compounds without a hit are left out; they make up all but 1.7% or so of the library.
CSN deneddyl inh: blocks human CSN-mediated cullin deneddylation; Q92905; inhibition, % at 12.5 µM; Purified CSN, SCF-Nedd8-OG deneddylation, fluorescence polarization; AID 651999; 0.38% of 360,000 active;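 active = pattern-corrected inhibition above about 35%, with an unprinted fluorescence ratio check between 0.5 and 1.5, limit read from the data, passing the limit was not always enough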
Target sequence (Q92905 whole entry, looked up, one chain of several): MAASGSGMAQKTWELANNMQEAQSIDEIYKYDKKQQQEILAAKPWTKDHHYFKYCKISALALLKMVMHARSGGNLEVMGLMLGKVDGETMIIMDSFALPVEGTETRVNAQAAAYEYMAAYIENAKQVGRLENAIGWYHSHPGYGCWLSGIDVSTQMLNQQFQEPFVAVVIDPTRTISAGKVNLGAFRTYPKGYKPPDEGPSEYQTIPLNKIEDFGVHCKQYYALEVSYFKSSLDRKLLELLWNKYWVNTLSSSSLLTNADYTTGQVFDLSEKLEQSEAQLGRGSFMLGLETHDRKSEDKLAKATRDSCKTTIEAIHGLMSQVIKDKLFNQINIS
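Assay system: HEK293T-derived human Csn5 enzyme; quantity: 0.24 nM enzyme; medium: Tris/NaCl/DTT buffer, pH 7.5; also added: substrate SCFSkp2-Nedd8OG, 10 nM; doses: 12.5 µM compound; schedule: 90 min reaction at room temperature; signal: FP; read-out: % inhibition of substrate cleavage by Csn5; benchmarks: substrate-only high control, full reaction low control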
IDE act: IDE (human) activation, cell-based | HEK cells, FAbeta-B cleavage, fluorescence polarization; 0% vehicle, 100% cell-free pure enzyme wells | activation, % at 5.96 µM | 0.073% of 340,000 active | AID 493087;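 active = activation above the mean of all tested compounds plus 3 SD, set per screening campaign, cut at about 17% in these data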
IDE inh: inhibits human insulin-degrading enzyme in HEK cells | FAbetaB cleavage, fluorescence polarization | inhibition, % at 5.59 µM | 0.41% of 320,000 active | AID 434962;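 active = percent inhibition above the average of all tested compounds plus 3 SD, set per screening campaign, cut at about 16% in these data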;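 note: IDE supplied by intact live HEK cells; FP after avidin binding of uncleaved biotin substrate so inhibition keeps polarization high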
TPT1 inh: C. albicans TPT1 enzyme inhibition. recombinant caTPT1, FP RNA substrate dephosphorylation. inhibition, % at 5 µM. 0.81% of 300,000 active. AID 1962;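 active = inhibition above the mean of all tested compounds plus 3 SD, set per screening campaign, cut at about 24% in these data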
Rpn11 block: Rpn11 (human) deubiquitinase inhibition; inhibition, % at 20 µM; human 26S proteasome, Ub4-pepOG fluorescence polarization; 20S core pre-blocked with epoxomicin; O00487; 0.59% of 360,000 active;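 active = inhibition at 20 µM, scaled to each plate's controls, above about 33%, limit read from the data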
Target sequence (O00487 whole entry, looked up): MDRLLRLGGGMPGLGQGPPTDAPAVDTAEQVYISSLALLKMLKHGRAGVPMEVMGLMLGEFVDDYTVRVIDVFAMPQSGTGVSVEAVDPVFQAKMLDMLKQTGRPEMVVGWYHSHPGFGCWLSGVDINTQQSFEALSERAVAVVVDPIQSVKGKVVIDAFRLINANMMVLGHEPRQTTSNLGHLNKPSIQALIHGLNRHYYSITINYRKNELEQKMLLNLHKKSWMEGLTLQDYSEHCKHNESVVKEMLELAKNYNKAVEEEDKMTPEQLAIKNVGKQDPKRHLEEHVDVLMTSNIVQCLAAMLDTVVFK
HNF4A DNA FP: change in binding of human HNF4 alpha to DNA; HNF4a-FITC DNA binding, fluorescence polarization, 1 h; activity change, % at 10 µM; 0.3% of 360,000 active; P41235; AID 1224865; in the data active = activity change above about 30%, passing the limit was not always enough
caTPT1 confirm: confirmation of Candida albicans TPT1 inhibitors. shares compounds with TPT1 inh. 74% of 2,400 active. inhibition, % at 5 µM. recombinant caTPT1, fluorescence polarization, RNase T1 coupled. AID 2149;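 active = inhibition above the primary screen limit, the mean inhibition of all tested compounds plus 3 SD, cut at about 25% in these data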
RNase T1 inh: blocks Aspergillus oryzae RNase T1, a TPT1 counter-screen; shares compounds with TPT1 inh; RNase T1 cleavage, fluorescence polarization, 1536-well; inhibition, % at 5 µM; 83% of 2,400 active; AID 2153;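 active = inhibition above the solvent-only control well mean plus 3 SD, limit set per screening run, cut at about 23% in these data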;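 note: inhibitors block cleavage so intact labeled substrate keeps polarization high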
IDE cell inh cf: confirmation of human insulin-degrading enzyme inhibitors in cells | shares compounds with IDE inh | HEK cells, FAbetaB cleavage, fluorescence polarization | inhibition, % at 5.59 µM | 51% of 1,200 active;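 active = mean inhibition across triplicate wells above the cutoff set by the earlier primary insulin-degrading enzyme screen, cut at about 16% in these data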
HEK293 tox: counter-screen for IDE inhibitors: cytotoxicity in HEK cells; shares compounds with IDE inh; HEK293 cytotoxicity, ATP luminescence; inhibition, % at 5.59 µM; 28% of 1,200 active; AID 449730; in the data active = inhibition above about 22%
Rpn11 inh conf: Rpn11 inhibition confirmation, single concentration | shares compounds with Rpn11 block | purified human 26S proteasome, Ub4-pepOG fluorescence polarization; proteasome pretreated with epoxomicin | inhibition, % at 20 µM | 29% of 1,900 active
MMP-2 counter: counter-screen for RPN11 inhibitors: inhibition of human MMP-2 | shares compounds with Rpn11 block | recombinant MMP-2, FRET peptide cleavage fluorescence | inhibition, % at 20 µM | 4% of 1,900 active;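 note: human MMP-2 activated beforehand with APMA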
Thrombin FP: thrombin (bovine) inhibition counter-screen | shares compounds with Rpn11 block | AID 602333 | 13% of 1,900 active | bovine thrombin cleavage of Ub4-pepOG, fluorescence polarization | inhibition, % at 20 µM;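 active = mean inhibition at least 40% at 20 µM, or signal 3 deviations below plate average, so some actives read negative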
A number is an active result; - = inactive; . = not tested or not shown. Cut-off read from the data, not from the text of the source, unless noted: active = inhibition above about 40%; inactive = the rest.

SMILES	CSN deneddyl inh	IDE act	IDE inh	TPT1 inh	Rpn11 block	HNF4A DNA FP	caTPT1 confirm	RNase T1 inh	IDE cell inh cf	HEK293 tox	others
O=C(NCC1CCCO1)c1ccc(NC(=O)c2cc(F)c(F)cc2Cl)cc1 (stereo not given)	-	-	-	-	-	-	.	.	.	.
COc1cc(C2C(C#N)=C(N)Oc3c2oc(CO)cc3=O)ccc1OC(C)C (stereo not given)	-	-	-	-	-	-	.	.	.	.
COc1cccc(NC(=O)COC(=O)CCC2CCCC2)c1	-	-	-	.	-	-	.	.	.	.
O=C(Nc1ccc2c(c1)OCO2)O[C@@H]1C[C@H]2CCC(=O)N3CC[C@@H](C1)[C@@H]23	-	-	-	-	-	-	.	.	.	.
Cc1ccc(C2=NNC3(CCOC(C)(C)C3)S2)cc1 (stereo not given)	-	-	-	-	-	-	.	.	.	.
CCSC1=NSC2=NC(=O)/C(=C\c3coc4ccccc4c3=O)C(=N)N12	-	-	55	55	-	-	-	-	51	-
CN1CCC/C1=C/C=C1\SC(=S)NC1=O	-	-	76	146	.	-	154	140	69	-
CCN(CC)c1ccc(/C=C/C(=O)c2ccc(Br)cc2)cc1	-	-	163	97	.	-	94	96	61	-
COc1ccc2c(Cl)c(C(=O)N/N=C3\CCCC(=O)C3)sc2c1	-	-	22	97	.	-	121	115	31	-
COc1cc(/C=C(\C#N)c2ccccn2)cc(OC)c1O	-	-	160	56	.	-	72	76	52	-
O=C(N/N=C\c1c(O)ccc2ccccc12)c1ccc(Cn2cccn2)o1	-	-	42	40	.	-	45	49	63	68
Cc1ccc(S(=O)(=O)NCC(=O)OCC(=O)c2ccc(Cl)s2)cc1	-	-	-	-	-	-	.	.	.	.
COc1cc(SC#N)ccc1N=Cc1c(C)[nH]n(-c2ccc(C)c(C)c2)c1=O	-	-	-	30	44	-	62	67	.	.	Rpn11 inh conf=-;MMP-2 counter=-;Thrombin FP=-
COc1ccc(/C=C2\SC(=S)N(C(C(=O)O)c3ccccc3)C2=O)c(OC)c1 (stereo not given)	-	-	-	27	41	-	40	53	.	.	Rpn11 inh conf=-;MMP-2 counter=-;Thrombin FP=-
Cc1c2ccccc2c(C)c2c1ccc1ccccc12	-	-	-	-	-	-	.	.	.	.
COc1cc2nc(CN3CCN(S(=O)(=O)c4ccccc4C(F)(F)F)CC3)[nH]c(=O)c2cc1OC	-	-	-	.	-	-	.	.	.	.
O=C(CCCCl)Oc1ccc2cc(-c3ccc4ccccc4n3)c(=O)oc2c1	-	-	37	49	-	-	35	42	52	-
Clc1ccc(/C=N/NC2=Nc3cccc4cccc2c34)cc1	-	-	-	-	-	-	.	.	.	.
Cc1cccc(NC(=O)CN2C(=O)S/C(=C\c3ccc(-c4cccc(C(=O)O)c4C)o3)C2=O)c1	.	.	-	-	.	.	.	.	.	.
CCN1C/C(=C/c2ccc(N3CCOCC3)cc2)C(=O)/C(=C/c2ccc(N3CCOCC3)cc2)C1	-	-	18	99	.	-	97	93	29	94
COc1ccc2c(/C=C/c3cc[n+](C)cc3)c[nH]c2c1	-	-	-	43	52	36	47	59	.	.	Rpn11 inh conf=68;MMP-2 counter=-;Thrombin FP=72
O=C(/C=C/c1cccnc1)c1ccc(NC(=O)c2cccc(Br)c2)cc1	-	-	-	-	-	-	.	.	.	.
N=C1/C(=C/c2ccc(-c3cccc(C(=O)O)c3)o2)C(=O)N=C2SC=C(c3ccccc3)N12	77	-	-	74	132	-	84	92	.	.	Rpn11 inh conf=152;MMP-2 counter=-;Thrombin FP=51
COc1ccc(C(=O)c2sc3nc(-c4ccccc4)ccc3c2N)cc1	-	-	21	82	64	-	85	92	19	-
Cn1cccc1/C=C1\CCC/C(=C\c2cccn2C)C1=O	-	-	71	192	.	-	194	171	118	23
SMILES	CSN deneddyl inh	IDE act	IDE inh	TPT1 inh	Rpn11 block	HNF4A DNA FP	caTPT1 confirm	RNase T1 inh	IDE cell inh cf	HEK293 tox	others
CCN(CC(=O)Nc1ccccc1OC)C(=O)c1ccc(N(C)S(=O)(=O)c2ccc(C)cc2)cc1	-	-	-	-	-	-	.	.	.	.
Cc1cccc2[nH]c3c(N4CCC5(CC4)OCCO5)ncnc3c12	-	-	-	-	-	-	.	.	.	.
O=C(COC(=O)c1cc(Cl)nc(Cl)c1)Nc1ccc(Cl)c(S(=O)(=O)N2CCOCC2)c1	-	-	-	.	-	-	.	.	.	.
CCOC(=O)c1c(NC(=O)c2ccco2)n(C2CCCCC2)c2nc3ccccc3nc12	-	-	-	31	45	-	28	39	.	.	Rpn11 inh conf=-;MMP-2 counter=-;Thrombin FP=-
COc1ccc(OC)c(CN2CCN(C(=O)[C@@H](NC(=O)c3cccc(C)c3)C(C)C)CC2)c1	-	-	-	.	-	-	.	.	.	.
CCOc1cc(C2C(C#N)=C(N)Oc3cc(N)ccc32)ccc1O (stereo not given)	-	-	-	-	-	-	.	.	.	.
O=C1C2C(C(=O)N1Cc1ccco1)C1C=CC2C12CC2 (stereo not given)	-	-	-	-	-	-	.	.	.	.
CCN1CCN(Cc2ccc(NC(=O)c3ccc(C)c(NC(=O)c4ccno4)c3)cc2C(F)(F)F)CC1	-	-	-	-	-	-	.	.	.	.
CN(C)C(CNC(=O)c1c(F)cccc1Cl)c1ccco1 (stereo not given)	-	-	-	-	-	-	.	.	.	.
COc1cc(/C=C(\C#N)c2[nH]nc(N)c2C#N)cc(OC)c1O	-	-	84	25	-	-	33	37	166	-
O=C(NN=Cc1ccc(Cl)cc1Cl)c1ccccc1	-	.	.	.	-	-	.	.	.	.
O=C1/C(=C\c2c(NCCOCCO)nc3ccccn3c2=O)SC(=S)N1Cc1ccco1	-	-	99	86	.	-	86	87	80	-
Cc1nnc(SCc2nc3ccccc3s2)n1-c1ccccc1	-	-	-	-	-	-	.	.	.	.
COc1ccc(C(=O)Nc2ccc(NC(=O)c3ccco3)cc2)cc1	-	-	-	-	-	-	.	.	.	.
